OX1R antag-1 = antagonists of human orexin 1 receptor (OX1R). O43613. OX1R-expressing cells, FRET antagonist read-out. inhibition, % at 6.6 µM. 1.8% of 330,000 active. AID 485270; in the data active = inhibition mostly above about 38%, no sharp cut-off; inactive = mostly below about 40%;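 also: 0% = agonist challenge alone and 100% = reference antagonist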
Target sequence (O43613 whole entry, looked up): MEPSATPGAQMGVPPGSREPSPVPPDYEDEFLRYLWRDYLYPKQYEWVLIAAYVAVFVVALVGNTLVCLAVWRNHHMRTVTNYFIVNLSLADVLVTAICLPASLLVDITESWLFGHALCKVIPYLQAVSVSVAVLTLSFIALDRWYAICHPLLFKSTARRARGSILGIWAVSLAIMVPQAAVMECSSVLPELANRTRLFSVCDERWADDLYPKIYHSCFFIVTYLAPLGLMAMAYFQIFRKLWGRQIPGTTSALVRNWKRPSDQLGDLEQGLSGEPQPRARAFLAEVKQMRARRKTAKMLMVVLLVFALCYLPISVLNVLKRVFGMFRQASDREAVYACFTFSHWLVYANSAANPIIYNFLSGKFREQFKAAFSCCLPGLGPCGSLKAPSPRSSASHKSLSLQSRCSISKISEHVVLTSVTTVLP
CHO-K1 Ca antag = counter-screen for M1 antagonists: effect in parental CHO-K1 cells; ATP-induced calcium, Fluo-8 fluorescence; inhibition, % at 3 µM; 0.6% of 360,000 active; AID 602250;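 active = inhibition above a per-plate cutoff, the plate's mean sample inhibition plus 3 SD, cut at about 24% in these data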;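 also: 0% = DMSO plus EC80 ATP and 100% = DMSO alone without ATP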
OX1R antag-2 = blocks the human orexin 1 receptor; O43613; 0.43% of 330,000 active; AID 434989; CHO/OX1R cells, Fluo-8 calcium fluorescence, orexin A; inhibition, % at 5 µM;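 active = inhibition above its plate's threshold, mean inhibition of all tested compounds on the plate plus 3 SD, cut at about 37% in these data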;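 also: 0% = orexin A challenge wells and 100% = SB-334867-A antagonist wells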
CHO-K1 Ca PAM = counter-screen for M1 PAMs: effect in parental CHO-K1 cells | ATP EC20, Fluo-8 calcium fluorescence; 0% at ATP EC20, 100% at ATP max | activation, % at 3 µM | 0.02% of 360,000 active | AID 602247;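 active = activation above the run cutoff, the mean activation of all test compounds plus 3 SD, cut at about 40% in these data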;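 also: peak over basal fluorescence ratio in a 140 s read after ATP addition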
CHO-K1 Ca ag = counter-screen for M1 agonists: effect in parental CHO-K1 cells | Fluo-8 calcium fluorescence; scaled to maximal ATP response, vehicle zero | activation, % at 3 µM | 0.48% of 360,000 active | AID 602248; in the data active = activation above about 15%;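 also: untransfected CHO-K1 host cells lacking M1 receptor as counterscreen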
CHO parental Ca = counter-screen for OX1R antagonists: effect in parental CHO cells; AID 463079; parental CHO-K1, ATP-induced calcium, Fluo-8 fluorescence; 0.63% of 330,000 active; inhibition, % at 5.6 µM;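 active = inhibition above that plate's mean sample inhibition plus 3 SD, cut at about 26% in these data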;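 also: 0% = ATP-challenged DMSO wells and 100% = DMSO wells without ATP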
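Assay system – parental CHO cells · Reagent – ATP stimulus · Detection – intracellular calcium via Fluo-8 no-wash fluorescent dye · Evaluation – percent inhibition of ATP-evoked calcium rise, normalized to controls · Controls – ATP wells versus no-ATP DMSO wells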
Numbers without * were called inactive; x = no result given. In the library only some 2.9% were active in any assay of this set; here they are far more common.

SMILES	OX1R antag-1	CHO-K1 Ca antag	OX1R antag-2	CHO-K1 Ca PAM	CHO-K1 Ca ag	CHO parental Ca
O=C(Nc1nnc(-c2ccco2)o1)c1ccc([N+](=O)[O-])s1	66*	1	-7	13	0	-7
Cn1cnnc1SCC(=O)n1c2ccccc2c2ccccc21	20	-12	-17	21	1	-23
CC(Sc1nnc(N)s1)C(=O)c1c(N)n(C)c(=O)n(C)c1=O (stereo not drawn)	x	14	x	0	18*	x
CCCNC(=O)C(Cc1ccc(C(F)(F)F)cc1)NC(=O)c1ccc(C#N)cc1 (stereo not drawn)	2	-4	-15	9	0	-19
COc1cccc(CN2CCSCC2)c1OC	10	25*	-20	-26	0	-1
CC1(C(=O)NS(=O)(=O)c2ccc(Br)cc2)CCN1C(=O)CCc1cccs1 (stereo not drawn)	x	12	x	-10	0	x
CC(=O)N(C)c1ccc(OCC(O)Cn2c3ccc(Cl)cc3c3cc(Cl)ccc32)cc1 (stereo not drawn)	17	7	31	10	1	67*
CCN(CC)S(=O)(=O)c1ccc(S(=O)(=O)Nc2ccc3c(c2)oc2ccccc23)cc1	12	25*	-1	-6	0	8
O=C(N/N=C/c1ccc([N+](=O)[O-])o1)c1ccc(O)cc1	74*	-3	1	13	0	4
COCCN1CCC(CNCc2cn[nH]c2-c2ccc(C)c(C)c2)C1 (stereo not drawn)	1	-11	0	10	0	-13
CCOP(=O)(OCC)C(NC(=O)c1cc([N+](=O)[O-])cc([N+](=O)[O-])c1)C(F)(F)F (stereo not drawn)	67*	-1	-26	6	1	-17
COc1ccc(/C=C(/NC(=O)c2ccco2)C(=O)NCc2ccco2)cc1OC	10	-5	-31	-4	-1	-15
CCOC(=O)C1(C)CCN1C(=O)c1ccc(OC)c(OC)c1 (stereo not drawn)	x	6	x	12	1	x
CCCCNC(=O)C1(C)CCN1Cc1cccc2c(OC)cc(C(=O)OCC)cc12 (stereo not drawn)	x	-11	x	14	0	x
Cc1cc2c(c(=O)n1Cc1ccco1)C(c1cccnc1)C(C#N)=C(N)O2 (stereo not drawn)	18	26*	-7	-8	0	13
C#CCNC(=O)C[C@@H]1C[C@@]2(C(=O)OC)CCCCC=C2N(CCCCCCCC)C1=O	x	-7	x	-6	0	x
O=C1c2ccccc2-c2nnc(-c3ccc(F)cc3)cc21	8	3	12	7	0	-3
CCOC(=O)c1[nH]c2ccc(C(=O)OC)cc2c1C(=O)OCC	24	25*	-49	-13	-1	-20
COc1ccc(NC(=O)[C@@H]2CCCN2S(=O)(=O)c2ccc(Cl)cc2)cc1	22	-7	4	-8	0	-12
CC1CCC(NS(=O)(=O)c2ccc(N3CCCC3=O)cc2)CC1 (stereo not drawn)	16	23	12	-24	20*	-1
COc1ccc(S(=O)(=O)N2CCN(c3ncccn3)CC2)cc1OC	4	-6	-12	13	2	-7
CCOC(=O)c1sc(S(C)=O)c2c1CCc1conc1-2 (stereo not drawn)	19	20	3	-28	0	-5
C=CCC1c2cccc(C(=O)OC)c2C(=O)N1c1ccccc1 (stereo not drawn)	27	24*	-12	-8	0	-15
CCOC(=O)Sc1nc2ncncc2[nH]1	x	1	x	-5	0	x
CCOC(=O)C(=CNc1nc(-c2ccccc2)c(C(=O)Nc2ccc(-c3ccccc3)cc2)s1)C(=O)OCC	11	-16	-27	20	1	-13
SMILES	OX1R antag-1	CHO-K1 Ca antag	OX1R antag-2	CHO-K1 Ca PAM	CHO-K1 Ca ag	CHO parental Ca
CC1Cc2ccccc2N1C(=O)COC(=O)c1ccc([N+](=O)[O-])o1 (stereo not drawn)	40*	-13	5	6	2	-5
CC(OC(=O)CNC(=O)c1ccc(Br)cc1)C(=O)NC1CCCCC1C (stereo not drawn)	-5	-3	-3	9	3	-12
Cc1c(C2(O)CCCCC2)[nH]c2ccc(C(F)(F)F)cc12	53*	-12	47	-8	0	57*
C[C@H](NC(=O)C1(c2ccccc2)CCN(C(=O)OC(C)(C)C)CC1)C(=O)N[C@@H](C(=O)O)c1ccccc1	13	5	1	8	0	-8
CCn1c(C)csc1=NC(=O)c1ccccc1	76*	2	-6	4	0	-3
O=C(/C(N=Nc1cccc(C(F)(F)F)c1)=C(/O)c1cccs1)C(F)(F)F	11	2	-25	21	16*	-16
Cc1noc(C)c1NC(=O)N(C)C[C@@H]1Oc2c(NC(=O)c3ccncc3)cccc2C(=O)N([C@H](C)CO)C[C@@H]1C	5	6	-3	-14	0	-2
CCc1ccc(NC(=O)CSc2nnc(CNC(=O)c3cccs3)o2)cc1	15	4	-5	-14	3	2
CC(C)CCNC(=O)CN(C(=O)CCC(=O)Nc1ccccn1)c1ccc(F)c(Cl)c1	9	-10	-26	-3	-1	-11
CC(=O)c1cccc(NC(=O)N2CCC(NC(=O)C3CCCCC3)CC2)c1	14	-8	-14	21	0	-1
O=C(CNC(=O)c1cccs1)c1ccc(Br)cc1	6	-6	2	-5	2	2
CC(C)(C)n1c(O)c2ccc(C(=O)N=NC(=O)c3ccccc3)cc2c1O	15	2	-12	-28	5	-13
COc1cc(/C=N/NC(=O)c2ccc(CN3C(=O)c4cccc5cccc3c45)cc2)cc(OC)c1O	18	6	-9	3	15*	3
CCn1c(SCC(=O)NCc2ccco2)nnc1C(C)C	26	-3	-10	2	0	2
Cc1ccc(C(=O)N(CC(=O)NC2CCCCC2)c2ccccc2C)s1	22	-6	-10	4	0	-13
COc1ccccc1C(=O)Nc1ccc2c(c1)OCCO2	11	-6	-23	-2	1	-1
NC(=O)c1ccccc1Nc1nc(NCCO)nc(N2CCCC2)n1	13	-4	5	10	0	-7
COc1ccc(OC)c(NC(=O)COC(=O)Cc2ccc(-c3ccccc3)cc2)c1	7	4	-19	2	0	-17
CCOC(=O)C1CCN(C(=O)c2ccc3c(c2)OCO3)CC1	10	4	-3	1	0	57*
COCCn1c(C)cc(C(=O)CN2C(=O)NC3(CCCCCCC3)C2=O)c1C	63*	-26	-2	10	1	-15
Cc1cc(C)c2cc(C#N)c(NCCOC(=O)c3ccccc3C)nc2c1	36*	-18	0	-3	-1	-42
CCN1CCN(c2c(Cl)cccc2NC(=O)c2ccc([N+](=O)[O-])o2)CC1	56*	-13	-14	22	1	-15

Assay outcomes from PubChem BioAssay.
